In series [1] the test system is CT-L activity of purified 20S human proteasomes (β5, β5i, β1i). The series can be described thus: Enzyme kinetics assay, CT-L activity of purified 20S proteasomes. Type of series: biochemical. To be noted: for Inhibition of the CT-L activity of purified proteasomes: purified 20S CP and IP, β5, β5i, β1i, result in words; for Activation of the CT-L activity of proteasomes: at 10 μM, purified proteasomes. In a few lines:
(§1)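 Purified human 20S constitutive and immunoproteasome (0.5 µg/mL) was preincubated with test compound for 30 min at room temperature in 20 mM Tris-HCl, 0.5 mM EDTA, 0.035% SDS. Reactions were started with a subunit-selective AMC substrate: β1 Ac-nLPnLD-AMC 100 µM; β2/β2i Boc-LRR-AMC 200 µM; β5 Ac-WLA-AMC 20 µM; β1i Ac-PAL-AMC 100 µM; β5i Ac-ANW-AMC 100 µM. AMC fluorescence (ex 360/em 460 nm) was followed for 90 min at room temperature.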

Series [2] deals with C-L activity responsible β1 subunit of purified 20S human proteasome (Homo sapiens, UniProt P28072). In words: Enzyme kinetics assay, C-L activity of purified 20S proteasome. Type of series: biochemical. The note with it: result in words. The gist of the method:
as §1

Series [3] relates to proteasomal CT-L activity of RPMI 8226 cell extracts. In words: CT-L activity of proteasomes in cell extracts. It counts as biochemical, human. To be noted: result in words. The gist of the method:
(§2)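 Cytosolic extracts of RPMI-8226 cells were prepared by the Kisselev and Goldberg method and used in place of purified 20S proteasome. Hydrolysis of fluorogenic substrates was measured as AMC release: Suc-LLVY-AMC for CT-L, Z-LLE-AMC for C-L and Boc-LRR-AMC for T-L activity. Fluorescence was read at excitation 360 and emission 460 nm.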

Series [4] addresses T1, proteasomal C-L activity of RPMI 8226 cell extracts (Homo sapiens, UniProt P28072).
T1 sequence (P28072 1-239): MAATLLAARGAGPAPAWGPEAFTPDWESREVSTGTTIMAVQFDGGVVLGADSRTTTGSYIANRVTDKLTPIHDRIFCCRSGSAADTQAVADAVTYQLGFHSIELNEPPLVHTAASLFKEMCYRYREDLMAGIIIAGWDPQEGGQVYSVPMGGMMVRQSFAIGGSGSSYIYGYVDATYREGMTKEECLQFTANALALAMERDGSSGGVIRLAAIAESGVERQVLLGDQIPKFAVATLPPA
The series can be described thus: C-L activity of proteasomes in cell extracts. It counts as biochemical. To be noted: result in words. The gist of the method: as §2

The test system of series [5] is proteasomal T-L activity of RPMI 8226 cell extracts. In words: T-L activity of proteasomes in cell extracts. It counts as biochemical, human. To be noted: result in words. The gist of the method:
as §2

In series [6] the test system is proteasome in RPMI 8226 cell lysates (Suc-LLVY-AMC hydrolysis). The series can be described thus: Jump dilution reversibility assay. It counts as biochemical, human. The gist of the method:
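RPMI 8226 lysate (30 µg total protein) was incubated with test compound at 10 µM in 20S proteasome assay buffer for 30 min at room temperature. Baseline Suc-LLVY-AMC hydrolysis was recorded in a cuvette. The mixture was then rapidly diluted 25-fold in assay buffer (10 to 0.4 µM compound), and substrate hydrolysis was monitored for about 30 min.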

Series [7] concerns cancer cell lines including LNCaP prostate cancer cells. The series can be described thus: Cytotoxicity of G4-1 in cancer cell lines. The note with it: variety of cancer cell lines including LNCaP; 72 h. Type of series: cell-based, human. In a few lines: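 Log-phase adherent cells were seeded at 7,000–10,000 per well; suspension RPMI 8226 cells were pelleted and seeded at 10,000 per well. Viability was read after 72 h by CellTiter Glo luminescence or CellTiter 96 Aqueous One absorbance.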

Series [8] deals with BxPC-3 cell lines with acquired resistance to bortezomib or carfilzomib. In words: Cytotoxicity in bortezomib- or carfilzomib-resistant BxPC-3 sublines. To be noted: BxPC-3 sublines adapted to 60 nM bortezomib or 200 nM carfilzomib. Type of series: cell-based, human.
The test system of another series is LNCaP tumors. In words: In vivo efficacy assay, LNCaP xenograft. The arrangement: species or system mouse. The note with it: 5 mg/kg i.p. twice a week for 4 weeks.

“Also recorded” adds a separate entry of the source.

Take `Cc1ccc(OS(=O)(=O)c2cccc(C(F)(F)F)c2)c(-c2cc(C3CCCN(C(=O)N[C@@H]4CCNC4)C3)n(CCN[C@@H]3CCNC3)n2)c1` (stereo partly shown) [G4-42]: in series [1], the “Inhibition of the CT-L activity of purified proteasomes” value (shortened to “Inhibition … of purified proteasomes”) is “potently inhibit”.

On to `Cc1ccc(OS(=O)(=O)c2cccc(C(F)(F)F)c2)c(-c2cc(C3CCCCC3)n(CCN[C@@H]3CCNC3)n2)c1` [G4-40], for which the “Inhibition … of purified proteasomes” value in [1] was “potently inhibit”.

For the molecule `CC1=C(COC(=O)Cn2nc(-c3cc(C)ccc3OS(=O)(=O)c3cccc(C(F)(F)F)c3)cc2-c2ccccc2)Cc2ccccc21` [G4-16], the “Activation of the CT-L activity of proteasomes” value in series [1] is given as “up to 200%”.

With `Cc1ccc(OS(=O)(=O)c2cccc(C(F)(F)F)c2)c(-c2cc(-c3ccccc3)n(CCN[C@@H]3CCNC3)n2)c1` [G4], the “Inhibition … of purified proteasomes” value in [1] is “potently inhibit; also recorded: selectively inhibits; also recorded: preferentially inhibits”. In addition, the “Inhibition of the C-L activity (β1) of purified proteasome” value in [2] is “selectively inhibits; also recorded: preferentially inhibits”.

Turning to `Cc1ccc(OS(=O)(=O)c2ccc(F)c([N+](=O)[O-])c2)c(-c2cc(-c3ccccc3)n(CCN[C@@H]3CCNC3)n2)c1` [G4–21], in series [1], the “Activation of the CT-L activity of proteasomes” value is given as “up to 200%”.

Consider `Cc1ccc(OS(=O)(=O)c2cccc(C(F)(F)F)c2)c(-c2cc(-c3ccccc3)n(CC(=O)N[C@@H]3CCNC3)n2)c1` [G4-1], for which the “Inhibition … of purified proteasomes” value in [1] is given as “most potent inhibitor”. Further, in series [3], the “Inhibition of proteasomal CT-L activity of cell extracts” value is “effectively inhibit”. Further, the “Inhibition of proteasomal C-L activity of cell extracts” value in series [4] is “effectively inhibit”. The “Activity against the T-L activity of cell extracts” value in series [5] was “no activity”. Also, the “Inhibition of proteasomal activity after preincubation” value in series [6] (10 μM, 30 min preincubation with RPMI 8226 cell extracts) was “nearly complete inhibition”. Further, the Inhibitor dissociation half-life entry in series [6] (after 25-fold dilution from 10 to 0.4 μM) is “approximately 3.2 min”. In addition, the “Mode of proteasome inhibition” value in series [6] (jump dilution, upward curvature of progress curve) is given as “reversibility”. For the same molecule, in series [7], the “Anticancer activity against cancer cell lines” value is listed as “good anticancer activity”. In addition, the “Impact of acquired resistance to bortezomib or carfilzomib on anticancer effect” value in series [8] is listed as “not negatively impacted”. Moreover, in the series on LNCaP tumors, the “Body weight of mice over the course of treatment” value was “maintained normal weight gain” and the “Systemic toxicity in mice” value is on record as “without apparent systemic toxicity”. Besides, the “Tumor growth in vivo” value in the series on LNCaP tumors (nude mice bearing LNCaP tumors) is listed as “effectively suppressed tumor growth”.

Consider `Cc1ccc(OS(=O)(=O)c2cccc(C(F)(F)F)c2)c(-c2cc(C3CCCNC3)n(CCN[C@@H]3CCNC3)n2)c1` (stereo partly shown) [G4-41], for which, in [1], the “Inhibition … of purified proteasomes” value is listed as “potently inhibit”.

The record behind these values is paper PMC11790068 (Journal of medicinal chemistry, 2015).
